Activity calls are given as the source filed them. The rule behind the calls is not given here.
What was measured:
[1] = tested on: K562; assay: Cytotoxicity against human K562 cells by MTT assay; format: functional, cell-based
Summary of the method: (§1)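 Log-phase cells were diluted to 40,000–50,000 cells/mL in medium with 10% FBS, 2 mM glutamine and antibiotics (37 °C, 5% CO₂). They were seeded in 96-well plates and treated with a range of doses. MTT was added for 4 h, the formazan was dissolved in DMSO, and absorbance was read at 590 nm.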

[2] = Cytotoxicity against human LO2 cells by MTT assay; format: cell-based; conditions: L02; summary of the method: as §1
[3] = tested on: HepG2; assay: Cytotoxicity against human HepG2 cells by MTT assay; format: functional, cell-based; summary of the method: as §1
[4] = tested on: A-375; assay: Cytotoxicity against human A375 cells by MTT assay; format: functional, cell-based; summary of the method: as §1
[5] = tested on: SK-OV-3; assay: Cytotoxicity against human SKOV3 cells by MTT assay; format: functional, cell-based
[6] = tested on: HepG2; assay: Induction of microtubule polymerization in human HepG2 cells at 1 uM after 24 hrs by propidium iodide-FITC-based staining method
[7] = tested on: HCT-8; assay: Cytotoxicity against taxol-resistant human HCT8 cells by MTT assay; format: functional, cell-based
[8] = Ratio of taxol IC50 to compound IC50 for mouse C26 cells by MTT assay; format: functional
[9] = tested on: NCI-H358; assay: Cytotoxicity against human NCI-H358 cells by MTT assay; format: functional, cell-based
[10] = tested on: Bel-7402; assay: Cytotoxicity against human Bel7402 cells by MTT assay; format: functional, cell-based
[11] = tested on: DU-145; assay: Cytotoxicity against human DU145 cells by MTT assay; format: functional, cell-based
[12] = tested on: HCT-15; assay: Cytotoxicity against human HCT15 cells by MTT assay; format: functional, cell-based
[13] = tested on: MCF7; assay: Cytotoxicity against human MCF7 cells by MTT assay; format: functional, cell-based
[14] = tested on: HepG2; assay: Effect on microtubule network in human HepG2 cells assessed as abnormal mitotic spindles at 1 uM after 24 hrs by propidium iodide-FITC-based staining method; format: cell-based
Summary of the method: (§2)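 HepG2 cells were treated with 1.0 μM for 24 h. They were washed in PBS, fixed in cold 4% PFA for 10 min and blocked for 1 h in 5% goat serum/0.3% Triton/PBS. Staining used monoclonal anti-α-tubulin overnight at 4 °C, then Alexa Fluor 488 anti-mouse IgG for 30 min at room temperature, with propidium iodide for DNA. Cells were imaged by fluorescence or confocal microscopy.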

[15] = tested on: A2780; assay: Cytotoxicity against taxol-resistant human A2780 cells by MTT assay; format: functional, cell-based
[16] = Cytotoxicity against human SPC-A1 cells by MTT assay; format: functional, cell-based; conditions: SPCA1
[17] = Cytotoxicity against human ES2 cells by MTT assay; format: functional, cell-based; conditions: ES-2
[18] = tested on: HepG2; assay: Effect on microtubule network in human HepG2 cells assessed as multiple tubulin bundles without chromosomes aligned at the metaphase plate with more dispersion of the chromosomes at 1 uM after 24 hrs by propidium iodide-FITC-based staining method; format: cell-based; summary of the method: as §2
[19] = tested on: HepG2; assay: Cell cycle arrest in human HepG2 cells assessed as accumulation at G2/M phase at after 24 hrs by flow cytometry; format: functional, cell-based
[20] = Cytotoxicity against human MCF7/ADR cells by MTT assay; format: functional, cell-based; conditions: NCI/ADR-RES
[21] = tested on: SK-HEP1; assay: Cytotoxicity against human SKHEP1 cells by MTT assay; format: functional, cell-based
[22] = tested on: HT-29; assay: Cytotoxicity against human HT-29 cells by MTT assay; format: functional, cell-based
[23] = Cytotoxicity against human A2780S cells by MTT assay; format: functional, cell-based; conditions: A2780
[24] = Cytotoxicity against mouse C26 cells by MTT assay; format: functional, cell-based
[25] = Cytotoxicity against human H460 cells by MTT assay; format: functional, cell-based; conditions: NCI-H460
[26] = tested on: PC-3; assay: Cytotoxicity against human PC3 cells by MTT assay; format: functional, cell-based
[27] = tested on: HepG2; assay: Cell cycle arrest in human HepG2 cells assessed as accumulation at G2/M phase at 1 uM after 24 hrs by flow cytometry (reference value: 17.07 %); format: functional
[28] = tested on: HepG2; assay: Cell cycle arrest in human HepG2 cells assessed as accumulation at G2/M phase at 0.2 uM after 24 hrs by flow cytometry (reference value: 17.07 %); format: functional

COc1ccc(/C=C/C(=O)c2ccc(OC)c3c2OC(C)(C)C=C3)cc1OC(=O)CCl
IC50 [1]: 400 nM
IC50 [2]: > 10 µM
IC50 [3]: 120 nM
IC50 [4]: 450 nM

C#CCOc1cc(/C=C/C(=O)c2ccc(OC)c3c2OC(C)(C)C=C3)ccc1OC
IC50 [1]: > 10000 nM
IC50 [2]: > 10 µM
IC50 [3]: > 10000 nM
IC50 [4]: > 10000 nM

COc1ccc(/C=C/C(=O)c2ccc(OC)c3c2OC(C)(C)C=C3)cc1OCCO
IC50 [1]: > 10000 nM
IC50 [2]: > 10 µM
IC50 [3]: > 10000 nM
IC50 [4]: 9600 nM

COc1ccc(/C=C/C(=O)c2ccc(OC)c3c2OC(C)(C)C=C3)cc1OS(=O)(=O)Cc1ccccc1
IC50 [1]: > 10000 nM
IC50 [2]: > 10 µM
IC50 [3]: > 10000 nM
IC50 [4]: > 10000 nM

COc1ccc(/C=C/C(=O)c2ccc(OC)c3c2OC(C)(C)C=C3)cc1OCCN1CCCC1
IC50 [1]: 3050 nM
IC50 [2]: 9.5 µM
IC50 [3]: > 10000 nM
IC50 [4]: 3810 nM

COc1ccc(/C=C/C(=O)c2ccc(OC)c3c2OC(C)(C)C=C3)cc1OCCN1CCOCC1
IC50 [1]: 8350 nM
IC50 [2]: > 10 µM
IC50 [3]: > 10000 nM
IC50 [4]: 8200 nM

COc1ccc(/C=C/C(=O)c2ccc(OC)c3c2OC(C)(C)C=C3)cc1OS(C)(=O)=O
IC50 [1]: 9240 nM
IC50 [2]: > 10 µM
IC50 [3]: 9180 nM
IC50 [4]: > 10000 nM

COc1ccc(/C=C/C(=O)c2ccc(OC)c3c2OC(C)(C)C=C3)cc1OC(=O)C1CC1
IC50 [1]: 410 nM
IC50 [2]: > 10 µM
IC50 [3]: 220 nM
IC50 [4]: 380 nM

C=CC(=O)Oc1cc(/C=C/C(=O)c2ccc(OC)c3c2OC(C)(C)C=C3)ccc1OC
IC50 [1]: 300 nM
IC50 [2]: > 10 µM
IC50 [3]: 160 nM
IC50 [4]: 390 nM

COc1cccc(C(=O)Oc2cc(/C=C/C(=O)c3ccc(OC)c4c3OC(C)(C)C=C4)ccc2OC)c1
IC50 [1]: 790 nM
IC50 [2]: > 10 µM
IC50 [3]: 870 nM
IC50 [4]: 800 nM

C=CCOc1cc(/C=C/C(=O)c2ccc(OC)c3c2OC(C)(C)C=C3)ccc1OC
IC50 [1]: > 10000 nM
IC50 [2]: > 20 µM
IC50 [3]: > 10000 nM
IC50 [4]: > 10000 nM

CCCCC(=O)Oc1cc(/C=C/C(=O)c2ccc(OC)c3c2OC(C)(C)C=C3)ccc1OC
IC50 [5]: 270 nM
Activity [6]: Active
IC50 [7]: 2300 nM
Ratio IC50 [8]: 3
IC50 [9]: 90 nM
IC50 [10]: > 2000 nM
IC50 [11]: 210 nM
IC50 [12]: 100 nM
IC50 [13]: 250 nM
Activity [14]: Active
IC50 [15]: 5.92 µM
IC50 [1]: 240 nM
IC50 [16]: 18.1 µM
IC50 [17]: 100 nM
Activity [18]: Active
Activity [19]: Dose-dependent effect
IC50 [2]: > 10 µM
IC50 [3]: 100 nM
IC50 [20]: 170 nM
IC50 [21]: 600 nM
IC50 [22]: 190 nM
IC50 [4]: 220 nM
IC50 [23]: 330 nM
IC50 [24]: 300 nM
IC50 [25]: 5.45 µM
IC50 [26]: 120 nM
Activity [27]: 69.18%
Activity [28]: 53.47%

COc1ccc(/C=C/C(=O)c2ccc(OC)c3c2OC(C)(C)C=C3)cc1OC(=O)Cc1cccc(C(F)(F)F)c1
IC50 [1]: 290 nM
IC50 [2]: > 10 µM
IC50 [3]: 570 nM
IC50 [4]: 480 nM

— ChEMBL document CHEMBL2331170, “Synthesis and biological evaluation of novel pyranochalcone derivatives as a new class of microtubule stabilizing agents” (Eur J Med Chem, 2013)
